The record followed here is ChEMBL document CHEMBL4811225 (J Med Chem, 2021).

Test [1] has as its target Nicotinic acetylcholine receptor alpha6/alpha3/beta4 (Rattus norvegicus, UniProt P04757+P12392+P43143). Format: cell-based, Oocyte.
Test [2] has as its target Neuronal acetylcholine receptor; alpha3/beta2 (Rattus norvegicus, UniProt P04757+P12390). It is filed as cell-based, Oocyte.
In test [3] the target is Neuronal acetylcholine receptor; alpha3/beta4 (Rattus norvegicus, UniProt P04757+P12392). It is filed as cell-based, Oocyte.
The target in test [4] is Neuronal acetylcholine receptor; alpha4/beta2 (Rattus norvegicus, UniProt P09483+P12390). It is filed as cell-based, Oocyte.
Test [5] addresses Neuronal acetylcholine receptor; alpha4/beta4 (Rattus norvegicus, UniProt P09483+P12392). It is filed as cell-based, Oocyte.
In test [6] the target is Nicotinic acetylcholine receptor alpha6/alpha3/beta2/beta3 (Rattus norvegicus, UniProt P04757+P12390+P12391+P43143). It is filed as cell-based, Oocyte.
Test [7] has as its target Neuronal acetylcholine receptor subunit alpha-7 (Rattus norvegicus, UniProt Q05941). Format: cell-based, Oocyte.
The target of test [8] is Neuronal acetylcholine receptor; alpha2/beta2 (Homo sapiens, UniProt P17787+Q15822). Briefly: Inhibition of human alpha2beta2 nAChR expressed in Xenopus laevis oocytes assessed as inhibition of acetylcholine-induced current response by two-electrode voltage-clamp method. It is filed as cell-based, Oocyte. The procedure, abridged: (§1)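 Two-electrode voltage clamp of stage IV–V oocytes 1–5 days after equal-ratio cRNA injection; ACh 100 μM (β2-containing subtypes, α9α10), 1 s every 60 s in frog saline. Peptide perfused up to 1 μM, responses normalized to mean of three control responses; above 1 μM, 5 min static bath. IC50 with 95% CI; n = oocytes.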
(In two-electrode clamp one electrode senses voltage and the other passes current.)

In test [9] the target is Neuronal acetylcholine receptor; alpha2/beta2 (Rattus norvegicus, UniProt P12389+P12390). Briefly: Inhibition of rat alpha2beta2 nAChR expressed in Xenopus laevis oocytes assessed as inhibition of acetylcholine-induced current response by two-electrode voltage-clamp method. Format: cell-based, Oocyte. The procedure, abridged: as §1
Test [10] concerns the target Neuronal acetylcholine receptor; alpha2/beta4 (Rattus norvegicus, UniProt P12389+P12392). Briefly: Inhibition of rat alpha2beta4 nAChR expressed in Xenopus laevis oocytes assessed as inhibition of acetylcholine-induced current response by two-electrode voltage-clamp method. Format: cell-based, Oocyte. The procedure, abridged:
(§2)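 TEVC on stage IV–V oocytes 1–5 days after equal-ratio cRNA injection (α2β4, α3β4, α4β4, α7). ACh 300 μM, 1 s pulses at 60 s intervals under frog saline perfusion. Peptide perfused to 1 μM, normalized to average of three control responses; higher concentrations by 5 min static bath. IC50 with 95% CI, n oocytes.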

The target in test [11] is Neuronal acetylcholine receptor; alpha3/beta2 (Homo sapiens, UniProt P17787+P32297). Briefly: Inhibition of human alpha3beta2 nAChR expressed in Xenopus laevis oocytes assessed as inhibition of acetylcholine-induced current response by two-electrode voltage-clamp method. Format: cell-based, Oocyte. The procedure, abridged: as §1
Test [12] deals with Neuronal acetylcholine receptor; alpha3/beta4 (Homo sapiens, UniProt P30926+P32297). Briefly: Inhibition of human alpha3beta4 nAChR expressed in Xenopus laevis oocytes assessed as inhibition of acetylcholine-induced current response by two-electrode voltage-clamp method. Format: cell-based, Oocyte. The procedure, abridged:
as §2

The target of test [13] is Neuronal acetylcholine receptor; alpha4/beta2 (Homo sapiens, UniProt P17787+P43681). Put plainly: Inhibition of human alpha4beta2 nAChR expressed in Xenopus laevis oocytes assessed as inhibition of acetylcholine-induced current response by two-electrode voltage-clamp method. Format: cell-based, Oocyte. In short, it runs like this: as §1
The nature of test [14]: Inhibition of human alpha4beta4 nAChR expressed in Xenopus laevis oocytes assessed as inhibition of acetylcholine-induced current response by two-electrode voltage-clamp method. Format: cell-based. As to conditions: Oocyte. The procedure, abridged: as §2
Test [15] concerns the target Neuronal acetylcholine receptor; alpha3/alpha6/beta2/beta3 (Homo sapiens, UniProt P17787+P32297+Q05901+Q15825). Put plainly: Inhibition of human alpha6/alpha3beta2beta3 nAChR expressed in Xenopus laevis oocytes assessed as inhibition of acetylcholine-induced current response by two-electrode voltage-clamp method. It is filed as cell-based, Oocyte. The procedure, abridged:
as §1

The target in test [16] is Neuronal acetylcholine receptor subunit alpha-7 (Homo sapiens, UniProt P36544). Put plainly: Inhibition of human alpha7 nAChR expressed in Xenopus laevis oocytes assessed as inhibition of acetylcholine-induced current response by two-electrode voltage-clamp method. It is filed as cell-based, Oocyte. In short, it runs like this:
as §2

Test [17] addresses Neuronal acetylcholine receptor; alpha9/alpha10 (Homo sapiens, UniProt Q9GZZ6+Q9UGM1). Put plainly: Inhibition of human alpha9alpha10 nAChR expressed in Xenopus laevis oocytes assessed as inhibition of acetylcholine-induced current response by two-electrode voltage-clamp method. Format: cell-based, Oocyte. The procedure, abridged: as §1
Test [18] has as its target Nicotinic acetylcholine receptor alpha9/alpha10 (Rattus norvegicus, UniProt P43144+Q9JLB5). Put plainly: Inhibition of rat alpha9alpha10 nAChR expressed in Xenopus laevis oocytes assessed as inhibition of acetylcholine-induced current response by two-electrode voltage-clamp method. It is filed as cell-based, Oocyte. In short, it runs like this:
as §1

The species named for test [19] is Homo sapiens. Put plainly: Selectivity ratio of IC50 for human alpha2beta2 nAChR to IC50 for human alpha6/alpha3beta4 nAChR. In short, it runs like this:
(§3)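 Ratio of each subtype's IC50, from TEVC inhibition of ACh-evoked currents in X. laevis oocytes, to the IC50 at the same species' α6/α3β4 nAChR; IC50 values with 95% CI, n = number of oocytes.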

The species named for test [20] is Rattus norvegicus. Briefly: Selectivity ratio of IC50 for rat alpha2beta2 nAChR to IC50 for rat alpha6/alpha3beta4 nAChR. In short, it runs like this:
as §3

The species named for test [21] is Homo sapiens. Put plainly: Selectivity ratio of IC50 for human alpha2beta4 nAChR to IC50 for human alpha6/alpha3beta4 nAChR. In short, it runs like this: as §3
For test [22], the species on record is Rattus norvegicus. Briefly: Selectivity ratio of IC50 for rat alpha2beta4 nAChR to IC50 for rat alpha6/alpha3beta4 nAChR. In short, it runs like this: as §3
For test [23], the species on record is Rattus norvegicus. Put plainly: Selectivity ratio of IC50 for rat alpha3beta4 nAChR to IC50 for rat alpha6/alpha3beta4 nAChR. In short, it runs like this: as §3
Test [24] is filed under the species Homo sapiens. Briefly: Selectivity ratio of IC50 for human alpha4beta2 nAChR to IC50 for human alpha6/alpha3beta4 nAChR. In short, it runs like this: as §3
The species named for test [25] is Rattus norvegicus. Put plainly: Selectivity ratio of IC50 for rat alpha4beta2 nAChR to IC50 for rat alpha6/alpha3beta4 nAChR. In short, it runs like this: as §3
Test [26] is filed under the species Homo sapiens. Put plainly: Selectivity ratio of IC50 for human alpha4beta4 nAChR to IC50 for human alpha6/alpha3beta4 nAChR. In short, it runs like this:
as §3

For test [27], the species on record is Rattus norvegicus. Put plainly: Selectivity ratio of IC50 for rat alpha4beta4 nAChR to IC50 for rat alpha6/alpha3beta4 nAChR. The procedure, abridged:
as §3

The species entered for test [28] is Homo sapiens. Briefly: Selectivity ratio of IC50 for human alpha6/alpha3beta2beta3 nAChR to IC50 for human alpha6/alpha3beta4 nAChR. The procedure, abridged:
as §3

The species entered for test [29] is Homo sapiens. Put plainly: Selectivity ratio of IC50 for human alpha9alpha10 nAChR to IC50 for human alpha6/alpha3beta4 nAChR. In short, it runs like this: as §3
In test [30] the target is Neuronal acetylcholine receptor; alpha2/beta4 (Rattus norvegicus) (UniProt P12389+P12392). Put plainly: Inhibition of rat alpha2beta4 nAChR expressed in Xenopus laevis oocytes assessed as inhibition of acetylcholine-induced current response at 10 uM by two-electrode voltage-clamp method relative to control. Format: cell-based. As to conditions: Oocyte. The procedure, abridged: (§4)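 Stage IV–V X. laevis oocytes expressing equal-ratio cRNAs of α2β4, α3β4, α4β4 or α7 subunits; TEVC 1–5 days after injection. ACh 300 μM, 1 s at 60 s intervals. 10 μM peptide as 5 min static bath, normalized to ACh response after 5 min bath of control saline; mean ± SD, n = 4.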

In test [31] the target is Neuronal acetylcholine receptor; alpha4/beta4 (Rattus norvegicus) (UniProt P09483+P12392). Briefly: Inhibition of rat alpha4beta4 nAChR expressed in Xenopus laevis oocytes assessed as inhibition of acetylcholine-induced current response at 10 uM by two-electrode voltage-clamp method relative to control. As to conditions: Oocyte. It is filed as cell-based. In short, it runs like this:
as §4

A further test concerns Oocyte. Briefly: Inhibition of human alpha4beta4 nAChR expressed in Xenopus laevis oocytes assessed as inhibition of acetylcholine-induced current response at 10 uM by two-electrode voltage-clamp method relative to control. Format: cell-based. In short, it runs like this: as §4

Where a SMILES comes first, the peptide text is derived from it. Bridges are numbered along the chain shown (N, C = ends).

Sequence of Nicotinic acetylcholine receptor alpha6/alpha3/beta2/beta3 (P04757 whole entry): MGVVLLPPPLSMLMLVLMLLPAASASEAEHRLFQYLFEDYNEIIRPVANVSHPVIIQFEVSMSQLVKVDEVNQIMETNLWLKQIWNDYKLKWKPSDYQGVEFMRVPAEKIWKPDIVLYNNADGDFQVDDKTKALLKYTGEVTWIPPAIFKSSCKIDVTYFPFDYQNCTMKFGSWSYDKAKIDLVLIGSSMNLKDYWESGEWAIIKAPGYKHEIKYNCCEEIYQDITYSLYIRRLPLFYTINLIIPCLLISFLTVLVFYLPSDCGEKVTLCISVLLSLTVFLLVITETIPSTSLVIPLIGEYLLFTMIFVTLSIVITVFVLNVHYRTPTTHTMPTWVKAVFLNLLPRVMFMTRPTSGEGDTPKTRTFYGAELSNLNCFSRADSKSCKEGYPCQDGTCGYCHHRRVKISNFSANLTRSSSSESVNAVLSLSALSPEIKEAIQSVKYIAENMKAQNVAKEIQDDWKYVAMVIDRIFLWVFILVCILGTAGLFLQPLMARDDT
Sequence of Nicotinic acetylcholine receptor alpha6/alpha3/beta2/beta3 (P12390 whole entry): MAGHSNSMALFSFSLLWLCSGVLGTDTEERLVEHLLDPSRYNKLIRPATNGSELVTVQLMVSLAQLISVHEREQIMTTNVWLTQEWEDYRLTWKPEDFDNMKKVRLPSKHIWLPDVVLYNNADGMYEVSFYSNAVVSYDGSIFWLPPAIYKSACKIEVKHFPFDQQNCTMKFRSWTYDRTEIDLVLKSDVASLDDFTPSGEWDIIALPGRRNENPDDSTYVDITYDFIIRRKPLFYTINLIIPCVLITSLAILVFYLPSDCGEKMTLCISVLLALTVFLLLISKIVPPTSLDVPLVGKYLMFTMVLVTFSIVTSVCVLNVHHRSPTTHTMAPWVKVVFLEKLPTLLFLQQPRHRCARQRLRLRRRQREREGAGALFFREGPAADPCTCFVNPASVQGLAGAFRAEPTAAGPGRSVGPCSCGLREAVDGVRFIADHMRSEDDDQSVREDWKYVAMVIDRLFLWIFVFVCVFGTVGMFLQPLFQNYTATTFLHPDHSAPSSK
Sequence of Nicotinic acetylcholine receptor alpha6/alpha3/beta2/beta3 (P12391 whole entry): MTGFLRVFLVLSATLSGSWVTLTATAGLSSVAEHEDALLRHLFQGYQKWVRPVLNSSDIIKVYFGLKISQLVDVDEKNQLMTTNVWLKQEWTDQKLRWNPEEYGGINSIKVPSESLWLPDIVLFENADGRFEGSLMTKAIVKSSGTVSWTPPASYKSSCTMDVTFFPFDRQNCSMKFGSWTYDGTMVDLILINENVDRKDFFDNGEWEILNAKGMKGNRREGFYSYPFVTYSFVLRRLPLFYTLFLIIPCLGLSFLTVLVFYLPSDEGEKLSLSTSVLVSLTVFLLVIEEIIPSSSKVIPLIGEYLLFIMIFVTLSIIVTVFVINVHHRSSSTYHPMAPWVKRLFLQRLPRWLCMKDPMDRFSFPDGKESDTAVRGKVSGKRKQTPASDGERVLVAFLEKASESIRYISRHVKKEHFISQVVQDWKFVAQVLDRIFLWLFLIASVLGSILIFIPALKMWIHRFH
Sequence of Nicotinic acetylcholine receptor alpha6/alpha3/beta2/beta3 (P43143 whole entry): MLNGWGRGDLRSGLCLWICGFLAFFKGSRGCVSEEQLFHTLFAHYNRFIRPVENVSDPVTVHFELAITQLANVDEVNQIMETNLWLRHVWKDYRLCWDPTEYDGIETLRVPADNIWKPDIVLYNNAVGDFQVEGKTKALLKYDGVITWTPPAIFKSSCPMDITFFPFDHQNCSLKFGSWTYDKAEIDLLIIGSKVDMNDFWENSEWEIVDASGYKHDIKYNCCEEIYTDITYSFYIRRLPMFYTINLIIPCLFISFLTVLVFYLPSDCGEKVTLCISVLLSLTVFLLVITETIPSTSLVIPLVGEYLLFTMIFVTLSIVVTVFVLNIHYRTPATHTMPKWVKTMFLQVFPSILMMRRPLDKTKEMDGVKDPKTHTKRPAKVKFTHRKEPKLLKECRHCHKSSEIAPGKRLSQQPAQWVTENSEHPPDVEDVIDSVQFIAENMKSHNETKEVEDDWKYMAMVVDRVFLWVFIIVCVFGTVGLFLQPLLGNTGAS
Sequence of Neuronal acetylcholine receptor; alpha3/beta4 (Rattus norvegicus, UniProt P04757+P12392) (P04757 whole entry): as the sequence (P04757 whole entry) above
Sequence of Neuronal acetylcholine receptor; alpha3/beta4 (Rattus norvegicus, UniProt P04757+P12392) (P12392 whole entry): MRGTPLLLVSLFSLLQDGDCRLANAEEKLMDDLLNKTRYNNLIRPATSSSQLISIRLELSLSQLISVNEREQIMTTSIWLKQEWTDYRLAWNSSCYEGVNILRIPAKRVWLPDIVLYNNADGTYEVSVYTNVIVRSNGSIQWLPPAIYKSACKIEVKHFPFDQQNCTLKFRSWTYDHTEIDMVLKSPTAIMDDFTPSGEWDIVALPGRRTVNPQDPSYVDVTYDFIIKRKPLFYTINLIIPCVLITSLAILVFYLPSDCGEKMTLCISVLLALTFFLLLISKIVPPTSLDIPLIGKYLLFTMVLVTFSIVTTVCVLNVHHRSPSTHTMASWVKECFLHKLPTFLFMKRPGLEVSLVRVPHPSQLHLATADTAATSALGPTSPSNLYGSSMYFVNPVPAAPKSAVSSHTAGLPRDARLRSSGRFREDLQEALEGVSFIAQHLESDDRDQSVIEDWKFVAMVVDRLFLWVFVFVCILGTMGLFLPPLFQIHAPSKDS
Sequence of Nicotinic acetylcholine receptor alpha6/alpha3/beta4 (P04757 whole entry): as the sequence (P04757 whole entry) above
Sequence of Nicotinic acetylcholine receptor alpha6/alpha3/beta4 (P12392 whole entry): as the sequence (P12392 whole entry) above
Sequence of Nicotinic acetylcholine receptor alpha6/alpha3/beta4 (P43143 whole entry): as the sequence (P43143 whole entry) above
Sequence of Neuronal acetylcholine receptor subunit alpha-7 (Rattus norvegicus, UniProt Q05941) (Q05941 whole entry, the tested form may be a part): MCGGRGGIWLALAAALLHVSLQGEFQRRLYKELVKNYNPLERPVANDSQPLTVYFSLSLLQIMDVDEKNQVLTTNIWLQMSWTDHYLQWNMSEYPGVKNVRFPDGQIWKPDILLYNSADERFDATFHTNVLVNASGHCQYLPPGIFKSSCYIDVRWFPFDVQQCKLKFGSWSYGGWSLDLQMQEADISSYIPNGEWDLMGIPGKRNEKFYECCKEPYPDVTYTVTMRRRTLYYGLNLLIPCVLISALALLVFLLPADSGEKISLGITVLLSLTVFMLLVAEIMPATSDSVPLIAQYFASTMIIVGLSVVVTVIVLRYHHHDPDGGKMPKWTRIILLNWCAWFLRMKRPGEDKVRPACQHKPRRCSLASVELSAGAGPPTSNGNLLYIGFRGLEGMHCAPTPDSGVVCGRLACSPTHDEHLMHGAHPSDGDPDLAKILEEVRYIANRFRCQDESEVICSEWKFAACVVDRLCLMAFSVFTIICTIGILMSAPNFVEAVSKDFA

Usually IC50 stands for the concentration that gives 50% inhibition. `CC(C)C[C@@H]1NC(=O)[C@H](C)NC(=O)[C@@H]2CCCN2C(=O)[C@H](CCC(=O)O)NC(=O)[C@H](CCCNC(=N)N)NC(=O)[C@H](C)NC(=O)[C@H](Cc2cnc[nH]2)NC(=O)[C@@H]2CSSC[C@H](NC(=O)CN)C(=O)N[C@@H](CSSC[C@@H](C(N)=O)NC1=O)C(=O)N[C@@H](CO)C(=O)N[C@@H](Cc1cnc[nH]1)C(=O)N1CCC[C@H]1C(=O)N[C@@H](Cc1cnc[nH]1)C(=O)N2` (H-GCCSHPHCHAREPALC-NH2; disulfide 2-8, 3-16): the IC50 in test [1] is 0.0438 µM; in [2] it was more than 10 µM; in test [3], more than 10 µM; in test [4], more than 10 µM; in [5] it was more than 10 µM; in test [6], 0.0438 µM. In test [7], the IC50 is more than 10 µM.
As a reminder, the inhibition is the drop in the measured response relative to a control, in per cent. On to `CC(C)C[C@@H]1NC(=O)[C@H](C)NC(=O)[C@H](CCCNC(=N)N)NC(=O)[C@H](Cc2cnc[nH]2)NC(=O)[C@H](CCCNC(=N)N)NC(=O)[C@H](C)NC(=O)[C@H](CCCNC(=N)N)NC(=O)[C@@H]2CSSC[C@H](NC(=O)CN)C(=O)N[C@@H](CSSC[C@@H](C(N)=O)NC1=O)C(=O)N[C@@H](CO)C(=O)N[C@@H](Cc1cnc[nH]1)C(=O)N1CCC[C@H]1C(=O)N[C@@H](C(C)C)C(=O)N2` (H-GCCSHPVCRARHRALC-NH2; disulfide 2-8, 3-16), for which the IC50 is more than 10 µM in test [1]; more than 10 µM in test [8]; more than 10 µM in test [9]; more than 10 µM in [10]; 12.2 µM in [11]; 9.51 µM in [2]. Further, the IC50 was 9.06 µM in test [12]; more than 10 µM in test [3]; more than 10 µM in test [13]; more than 10 µM in test [4]; more than 10 µM in [14]; 0.00555 µM in test [15]. In addition, the concentration for half-maximal inhibition (IC50) in test [6] is 0.00314 µM; in [16], 5.56 µM; in test [7] it was 3.94 µM; in test [17] it was 0.576 µM; in test [18] it was 0.667 µM. The Ratio IC50 in the test listed under Homo sapiens [19] is more than 1800; in the test filed under Rattus norvegicus [20], more than 3180; in the test listed under Homo sapiens [21] it was more than 1800; in the test filed under Rattus norvegicus [22] it was more than 3180; in the test listed under Rattus norvegicus [23], more than 3180; in the test filed under Homo sapiens [24], more than 1800. In addition, the Ratio IC50 in the test listed under Rattus norvegicus [25] was more than 3180; in the test listed under Homo sapiens [26], more than 1800; in the test filed under Rattus norvegicus [27], more than 3180; in the test filed under Homo sapiens [28], 1; in the test filed under Homo sapiens [29], 104. The values for the inhibition (in test [30]; in test [31]; in the test with Oocyte) were 85%, 82% and 92%, respectively.
